The source made the active and inactive calls.

A short description of assay [1]: Growth inhibition of p53+, pRb+ human LS 174T cells after 48 hrs by MTT assay. The class given is functional, cell-based. The following applies: LS174T. The procedure, abridged: (§1)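 MTT cell proliferation assay. IC50 (µM) was defined as the concentration giving 50% inhibition of cell growth.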
Background: Formazan colour is commonly taken as a measure of viable cells.

In assay [2] the target is Cyclin-dependent kinase 4/cyclin D1 (Homo sapiens, UniProt P11802). Description: Binding affinity to human CDK4/cyclinD1 using GST-pRB152 as substrate by chemiluminescence assay. Type of assay: protein-complex assay.
Sequence of Cyclin-dependent kinase 4/cyclin D1 (P11802 whole entry): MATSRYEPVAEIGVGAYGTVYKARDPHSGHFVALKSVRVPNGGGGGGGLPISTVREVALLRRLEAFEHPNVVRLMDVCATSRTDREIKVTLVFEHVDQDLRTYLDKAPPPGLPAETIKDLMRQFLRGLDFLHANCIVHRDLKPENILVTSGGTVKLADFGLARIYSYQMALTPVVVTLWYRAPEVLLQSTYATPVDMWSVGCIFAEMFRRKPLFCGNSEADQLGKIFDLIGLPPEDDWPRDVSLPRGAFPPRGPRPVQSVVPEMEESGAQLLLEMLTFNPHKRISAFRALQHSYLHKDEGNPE
Sequence of Cyclin-dependent kinase 4/cyclin D1 (P24385 whole entry, further chain): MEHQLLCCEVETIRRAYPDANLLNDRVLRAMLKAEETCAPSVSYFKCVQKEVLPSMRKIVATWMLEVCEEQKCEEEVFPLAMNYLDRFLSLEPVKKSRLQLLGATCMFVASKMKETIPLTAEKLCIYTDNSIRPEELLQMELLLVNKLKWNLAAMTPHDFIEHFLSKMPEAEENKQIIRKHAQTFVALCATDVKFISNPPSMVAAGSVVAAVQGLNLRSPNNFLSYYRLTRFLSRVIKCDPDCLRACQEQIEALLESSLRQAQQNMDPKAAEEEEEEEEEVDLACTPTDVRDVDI
Assay [3] deals with CDK2/Cyclin A2 (Homo sapiens, UniProt P24941). Briefly: Binding affinity to human CDK2/cyclinA using GST-pRB152 as substrate by chemiluminescence assay. The class given is protein-complex assay.
Assay [4] deals with CDK9/cyclin T1 (Homo sapiens, UniProt P50750). Description: Binding affinity to human CDK9/cyclinT1. The class given is protein-complex assay.
Sequence of CDK9/cyclin T1 (O60563 whole entry): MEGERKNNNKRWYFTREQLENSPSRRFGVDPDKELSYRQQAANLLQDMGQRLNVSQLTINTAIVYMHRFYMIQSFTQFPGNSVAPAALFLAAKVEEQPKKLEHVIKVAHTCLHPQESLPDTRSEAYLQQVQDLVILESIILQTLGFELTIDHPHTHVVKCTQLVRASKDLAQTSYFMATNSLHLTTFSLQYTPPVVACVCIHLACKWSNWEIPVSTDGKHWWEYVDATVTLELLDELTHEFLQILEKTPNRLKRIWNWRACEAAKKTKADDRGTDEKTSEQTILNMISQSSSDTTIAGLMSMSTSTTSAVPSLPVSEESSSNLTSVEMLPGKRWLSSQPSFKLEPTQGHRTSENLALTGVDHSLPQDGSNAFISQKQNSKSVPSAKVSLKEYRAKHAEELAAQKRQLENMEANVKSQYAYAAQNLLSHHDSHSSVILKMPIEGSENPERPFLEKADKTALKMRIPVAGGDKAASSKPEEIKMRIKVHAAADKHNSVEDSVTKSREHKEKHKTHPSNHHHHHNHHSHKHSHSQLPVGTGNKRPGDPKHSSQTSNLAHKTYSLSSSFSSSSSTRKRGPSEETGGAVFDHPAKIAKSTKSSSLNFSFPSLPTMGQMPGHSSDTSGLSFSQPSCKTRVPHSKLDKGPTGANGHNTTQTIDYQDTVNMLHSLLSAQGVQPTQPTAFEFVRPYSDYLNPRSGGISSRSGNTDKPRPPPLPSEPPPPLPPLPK
Sequence of CDK9/cyclin T1 (P50750 whole entry): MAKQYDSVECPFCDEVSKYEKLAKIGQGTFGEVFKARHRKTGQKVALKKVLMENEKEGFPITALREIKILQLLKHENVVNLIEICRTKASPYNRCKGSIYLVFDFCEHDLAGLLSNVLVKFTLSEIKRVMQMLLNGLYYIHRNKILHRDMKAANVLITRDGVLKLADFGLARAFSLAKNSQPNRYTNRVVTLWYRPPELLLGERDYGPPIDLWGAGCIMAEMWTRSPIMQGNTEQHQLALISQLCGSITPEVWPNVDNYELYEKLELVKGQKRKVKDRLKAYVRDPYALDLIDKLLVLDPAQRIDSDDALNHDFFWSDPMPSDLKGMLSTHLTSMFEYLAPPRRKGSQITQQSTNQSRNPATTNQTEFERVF
In assay [5] the test system is A549. Description: Growth inhibition of p53+, pRb+ human A549 cells after 48 hrs by MTT assay. Type of assay: functional, cell-based. Conditions: A549, 48 h. In outline:
as §1

A short description of assay [6]: Displacement of ethidium bromide from closed circular plasmid DNA (unknown origin) by fluorescence quenching assay.
Assay [7] deals with Cyclin-dependent kinase 1/cyclin B1 (Homo sapiens, UniProt P06493). Description: Binding affinity to human CDK1/cyclinB1. Type of assay: protein-complex assay.
Sequence of Cyclin-dependent kinase 1/cyclin B1 (P06493 whole entry): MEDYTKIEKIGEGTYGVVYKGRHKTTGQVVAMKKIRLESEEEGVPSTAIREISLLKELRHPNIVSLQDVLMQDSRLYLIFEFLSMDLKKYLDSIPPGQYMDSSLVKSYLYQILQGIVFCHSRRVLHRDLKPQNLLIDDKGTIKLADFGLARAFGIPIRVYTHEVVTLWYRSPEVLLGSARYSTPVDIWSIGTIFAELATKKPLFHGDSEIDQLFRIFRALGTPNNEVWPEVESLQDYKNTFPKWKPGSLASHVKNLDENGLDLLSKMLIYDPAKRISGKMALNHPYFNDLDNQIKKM
Sequence of Cyclin-dependent kinase 1/cyclin B1 (P14635 whole entry, further chain): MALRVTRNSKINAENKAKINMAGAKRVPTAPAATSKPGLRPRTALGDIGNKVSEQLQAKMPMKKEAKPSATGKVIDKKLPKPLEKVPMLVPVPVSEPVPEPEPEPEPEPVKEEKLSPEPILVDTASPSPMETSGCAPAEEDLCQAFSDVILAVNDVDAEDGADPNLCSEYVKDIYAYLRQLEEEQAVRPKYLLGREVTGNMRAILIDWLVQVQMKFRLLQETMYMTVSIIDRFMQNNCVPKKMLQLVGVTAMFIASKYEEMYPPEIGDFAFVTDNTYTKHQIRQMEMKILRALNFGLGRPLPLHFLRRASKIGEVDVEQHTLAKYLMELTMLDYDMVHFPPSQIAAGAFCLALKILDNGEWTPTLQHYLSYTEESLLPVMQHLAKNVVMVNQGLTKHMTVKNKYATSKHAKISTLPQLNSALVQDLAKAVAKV
The target in assay [8] is Cyclin-dependent kinase 2/cyclin E1 (Homo sapiens, UniProt P24941). Briefly: Binding affinity to human CDK2/cyclinE. Type of assay: protein-complex assay.
Assay [9] in a line: Growth inhibition of p53 null, pRb+ human Calu1 cells after 48 hrs by MTT assay. The following applies: Calu-1, 48 h. Type of assay: functional, cell-based. The procedure, abridged: as §1
Assay [10] can be described thus: Growth inhibition of p53 null,pRb+ human PC3 cells after 48 hrs by MTT assay. Type of assay: functional, cell-based. The following applies: PC-3, 48 h. The procedure, abridged: as §1
Assay [11] deals with NCI-H1299. Description: Growth inhibition of p53 null, pRb+ human NCI-H1299 cells after 48 hrs by MTT assay. The class given is functional, cell-based. Conditions: NCI-H1299, 48 h. In outline:
as §1

The subject of assay [12] is NCI-H358. Description: Growth inhibition of p53 null, pRb null human NCI-H358 cells after 48 hrs by MTT assay. The class given is functional, cell-based. Conditions: NCI-H358, 48 h. The procedure, abridged:
as §1

A short description of assay [13]: Growth inhibition of p53+, pRb+ human NCI-H460 cells after 48 hrs by MTT assay. The class given is functional, cell-based. Conditions: NCI-H460, 48 h. In outline:
as §1

A short description of assay [14]: Growth inhibition of mouse BNL-SVA.8 cells after 48 hrs by MTT assay. The class given is functional. In outline: as §1
Assay [15] is described as follows: Growth inhibition of mouse BNL-CL2 cells after 48 hrs by MTT assay. The following applies: BNL CL.2, 48 h. The class given is functional, cell-based. The procedure, abridged:
as §1

Assay [16] can be described thus: Growth inhibition of p53His273 mut, pRb+ human MiaPaCa cells after 48 hrs by MTT assay. Type of assay: functional. The following applies: MIA PaCa-2, 48 h. The procedure, abridged:
as §1

Turning to `O=C1c2ccccc2-[n+]2ccc3c([nH]c4ccccc43)c21` [FASCAPLYSIN CHLORIDE], the IC50 in assay [1] is 0.88 µM; in assay [2], 0.41 µM; in assay [3], greater than 250 µM; in assay [4] it was greater than 250 µM; in assay [5] it was 0.69 µM; in assay [6], 5 µM. For the same compound, the IC50 is greater than 250 µM in assay [7], greater than 250 µM in [8], 1.3 µM in assay [9] and 0.92 µM in assay [10].
In the case of `CN(CCc1c[nH]c2ccccc12)C(=O)c1ccc(C(C)(C)C)cc1`, the IC50 in assay [4] is greater than 1000 µM; in assay [11], 11.5 µM; in [12] it was 14 µM; in [13], 9.8 µM; in [7], greater than 500 µM; in assay [14] it was 22 µM. In addition, the IC50 in assay [15] was 18 µM; in [16] it was 10.2 µM. The inhibition entry in [6] is “inactive”.
On to `CN(CCc1c[nH]c2ccccc12)C(=O)c1ccc(Cl)cc1`, for which the IC50 was greater than 1000 µM in assay [4]; 21 µM in [11]; 26 µM in assay [12]; 24 µM in assay [13]; greater than 500 µM in [7]; 32 µM in [14]. In addition, the IC50 in assay [15] stood at 29 µM; in assay [16], 31 µM. The inhibition result in assay [6] is “inactive”.

One may read the IC50 as the midpoint of a concentration-inhibition curve. Low readings indicate greater potency, high ones weaker potency.

The values above are taken from ChEMBL document CHEMBL3351368, “Biphenyl-4-carboxylic acid [2-(1H-indol-3-yl)-ethyl]-methylamide (CA224), a nonplanar analogue of fascaplysin, inhibits Cdk4 and tubulin polymerization: evaluation of in vitro and in vivo anticancer activity” (J Med Chem, 2014).
